Laboratory results reported in ChEMBL document CHEMBL3132758, “Synthesis, Activity and Structure-Activity Relationship of Noroviral Protease Inhibitors” (Medchemcomm, 2013).
One block for each compound: values may come before it. Activity calls are given as the source filed them. The rule behind the calls is not given here. Non-standard residues stand in square brackets, D forms with d. Residues, ends and D or L forms follow the SMILES beside them. *: point of attachment. Pyrrolidide = C1CCN(*)C1; Cbz = O=C(OCc1ccccc1)*; Dap = NC[C@H](N)C(=O)O

Assays:
[1] = (§1) Inhibition of Norwalk virus recombinant His6-tagged protease using EDANS-EPDFHLQGPEDLAK-Dabcyl as substrate preincubated for 45 mins followed by substrate addition measured every 1 min for 30 mins by FRET analysis
Procedure, shortened: (§2)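 Protease purified on Ni-NTA, used at 0.5 μM final. Preincubated with inhibitor (0, 0.05, 0.2, 1, 5, 20, 100, 150 μM) in 50 mM NaH2PO4 pH 8, 50 mM NaCl, 5 mM TCEP, room temperature. Substrate added to 30 μM final. Fluorescence read at ex 360/em 460 nm at 37 °C. Ki derived from initial velocities by Morrison tight-binding fit.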

[2] = system: Norwalk virus; test: as §1; procedure, shortened: as §2
[3] = Selectivity ratio of Ki for Houston virus recombinant His6-tagged protease to Ki for Norwalk virus recombinant His6-tagged protease
[4] = Inhibition of Houston virus recombinant His6-tagged protease using EDANS-EPDFHLQGPEDLAK-Dabcyl as substrate preincubated for 45 mins followed by substrate addition measured every 1 min for 30 mins by FRET analysis; parameters: species or system genotype 2; procedure, shortened: as §2

Compound: CC(=O)[C@H](CCC(=O)N(C)C)NC(=O)[C@H](Cc1ccccc1)NC(=O)[C@H](CC(C)C)NC(=O)OCc1ccccc1
- Ki [1]: 150 µM

Compound: CC(C)C[C@H](NC(=O)OCc1ccccc1)C(=O)N[C@@H](Cc1ccccc1)C(=O)N[C@H](C=O)CCC(=O)NC1CC1
- Ki [1]: 1.4 µM

- inhibition [2]: inactive
Compound: CCOC(=O)/C=C/[C@H](CCC(=O)N(C)C)NC(=O)[C@H](Cc1ccccc1)NC(=O)[C@H](CC(C)C)NC(=O)OCc1ccccc1

- inhibition [2]: inactive
Compound: CCOC(=O)/C=C/[C@H](CCC(N)=O)NC(=O)[C@H](Cc1ccccc1)NC(=O)[C@H](CC(C)C)NC(=O)OCc1ccccc1

- inhibition [2]: inactive
Compound: CCOC(=O)/C=C/[C@H](CNC(C)=O)NC(=O)[C@H](Cc1ccccc1)NC(=O)[C@H](CC(C)C)NC(=O)OCc1ccccc1

Compound: CC(=O)N[C@@H](CC(C)C)C(=O)N[C@@H](Cc1ccccc1)C(=O)N[C@H](C=O)CCC(=O)N(C)C (Ac-Leu-Phe-Glu(NMe2)-aldehyde)
- Ki [1]: 39 µM

Compound: CC(C)C[C@H](NC(=O)[C@H](C)NC(=O)OCc1ccccc1)C(=O)N[C@H](C=O)CCC(=O)N(C)C (Cbz-Ala-Leu-Glu(NMe2)-aldehyde)
- Ratio Ki [3]: 10
- Ki [4]: 4.6 µM
- Ki [1]: 0.59 µM

Compound: CN(C)C(=O)CC[C@@H](C=O)NC(=O)[C@H](Cc1ccccc1)NC(=O)[C@H](CC(N)=O)NC(=O)OCc1ccccc1 (Cbz-Asn-Phe-Glu(NMe2)-aldehyde)
- Ki [1]: 1.6 µM

Compound: CC(C)C[C@H](NC(=O)[C@H](CCC(N)=O)NC(=O)OCc1ccccc1)C(=O)N[C@H](C=O)CCC(=O)N(C)C (Cbz-Gln-Leu-Glu(NMe2)-aldehyde)
- Ratio Ki [3]: 10
- Ki [4]: 4.3 µM
- Ki [1]: 0.31 µM

Compound: CC(C)C[C@H](NC(=O)[C@H](Cc1c[nH]cn1)NC(=O)OCc1ccccc1)C(=O)N[C@H](C=O)CCC(=O)N(C)C (Cbz-His-Leu-Glu(NMe2)-aldehyde)
- Ki [1]: 1.9 µM

Compound: CNC(=O)CC[C@@H](C=O)NC(=O)[C@H](Cc1ccccc1)NC(=O)[C@H](CC(C)C)NC(=O)OCc1ccccc1 (Cbz-Leu-Phe-Glu(NHMe)-aldehyde)
- Ki [1]: 5.1 µM

Compound: CC(C)C[C@H](NC(=O)OCc1ccccc1)C(=O)N[C@@H](Cc1ccccc1)C(=O)N[C@H](C=O)CCC(=O)N(C)C (Cbz-Leu-Phe-Glu(NMe2)-aldehyde)
- Ratio Ki [3]: 60
- Ki [4]: 7.5 µM
- Ki [1]: 0.12 µM

Compound: CC(C)C[C@H](NC(=O)OCc1ccccc1)C(=O)N[C@@H](Cc1ccccc1)C(=O)N[C@H](C=O)CCC(=O)N1CCCC1 (Cbz-Leu-Phe-Glu(Pyrrolidide)-aldehyde)
- Ki [1]: 0.075 µM

Compound: CC(=O)NC[C@@H](C=O)NC(=O)[C@H](Cc1ccccc1)NC(=O)[C@H](CC(C)C)NC(=O)OCc1ccccc1 (Cbz-Leu-Phe-[Dap](Ac)-aldehyde)
- Ratio Ki [3]: 10
- Ki [4]: 14 µM
- Ki [1]: 1.5 µM

Compound: CC(C)C[C@H](NC(=O)OCc1ccccc1)C(=O)N1CCC[C@H]1C(=O)N[C@H](C=O)CCC(=O)N(C)C (Cbz-Leu-Pro-Glu(NMe2)-aldehyde)
- Ki [1]: 46 µM

Compound: CC(C)[C@H](NC(=O)OCc1ccccc1)C(=O)N1CCC[C@H]1C(=O)N[C@H](C=O)CCC(=O)N(C)C (Cbz-Val-Pro-Glu(NMe2)-aldehyde)
- Ki [1]: 8.2 µM
